Laboratory results from ChEMBL document CHEMBL1123801, “Synthesis and antifungal activity of new 1-vinylimidazoles” (1987).
Converted amounts (≈) assume the structure as drawn.

How the values were obtained:
Aspergillus fumigatus = assay: Minimum inhibitory concentration (MIC) against Aspergillus fumigatus; type: functional
Summary of the method: (§1)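 Broth microdilution in Sabouraud's glucose broth. Final inocula 1×10^5 cells/mL for the yeast (C. albicans) and 1×10^5 conidia/mL for the mold (A. fumigatus) and the dermatophyte (T. asteroides). MIC read as the fungistatic end point. Lowest value of duplicated experiments.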

Candida albicans [1] = assay: Inhibition of pseudomycelium formation of Candida albicans.; type: functional; settings: read-out: MEC
Summary of the method: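 C. albicans KE-2 (clinical isolate), final inoculum 1×10^6 yeast cells/mL in EMEM with 20% calf serum. Compounds serially diluted by the microtiter dilution system used for MICs. After incubation, wells Giemsa-stained (5% in phosphate buffer) and examined microscopically. MEC (μg/mL) = lowest concentration preventing typical pseudomycelium formation. Lowest value of duplicated experiments.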

Candida albicans [2] = assay: Minimum inhibitory concentration (MIC) against Candida albicans; type: functional; summary of the method: as §1
Trichophyton benhamiae [3] = assay: (§2) Minimum inhibitory concentration against Trichophyton asteroides; type: functional; summary of the method: as §1
[4] = as §2; type: functional; settings: Trichophyton benhamiae; summary of the method: as §1
[5] = Minimum inhibitory concentration against Aspergillus fumigatus; type: functional, trichophyton asteroides; settings: Trichophyton benhamiae; summary of the method: as §1
Trichophyton benhamiae [6] = assay: Minimum inhibitory concentration against Trichophyton mentagrophytes IFO 5810; type: functional, Arthroderma benhamiae
Summary of the method: (§3)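 Agar dilution on Sabouraud's glucose agar. Inocula 1×10^6 cells/mL for the yeast strains (C. albicans IFO 1060, 1388) and 1×10^6 conidia/mL for the dermatophytes (T. mentagrophytes IFO 5809, 5810; T. rubrum IFO 5467, 5807). MIC in μg/mL, lowest value of duplicated experiments.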

Trichophyton rubrum [7] = assay: Minimum inhibitory concentration against Trichophyton rubrum IFO 5467; type: functional; summary of the method: as §3
Candida albicans [8] = assay: Minimum inhibitory concentration against Candida albicans IFO 1388; type: functional; summary of the method: as §3
Candida albicans [9] = assay: Minimum inhibitory concentration against Candida albicans IFO 1060; type: functional; summary of the method: as §3
Trichophyton benhamiae [10] = assay: Minimum inhibitory concentration against Trichophyton mentagrophytes IFO 5809; type: functional, Arthroderma benhamiae; summary of the method: as §3
Trichophyton rubrum [11] = assay: Minimum inhibitory concentration against Trichophyton rubrum IFO 5807; type: functional; summary of the method: as §3
Trichophyton benhamiae [12] = assay: Minimum inhibitory concentration against Trichophyton mentagrophyte IFO 5810; type: functional; summary of the method: as §3
Trichophyton benhamiae [13] = assay: Minimum inhibitory concentration against Trichophyton mentagrophyte IFO 5809; type: functional; summary of the method: as §3

For `CCCOc1ccc(Cl)cc1C(=C(C)C)n1ccnc1`, the MIC (Aspergillus fumigatus) was 6.3 µg/mL (≈ 21.7 µM), the minimal effective concentration (Candida albicans [1]) was 0.31 µg/mL and the MIC (Candida albicans [2]) was 25 µg/mL (≈ 86 µM). The MIC (Trichophyton benhamiae [3]) was 0.2 µg/mL (≈ 0.688 µM).
`CCC(CC)=C(c1cc(Cl)ccc1OC)n1cncn1` showed an MIC (Aspergillus fumigatus) of 100 µg/mL (≈ 343 µM), a minimal effective concentration (Candida albicans [1]) of 1.25 µg/mL and an MIC (Candida albicans [2]) of 100 µg/mL (≈ 343 µM). For the same compound, the MIC (Trichophyton benhamiae [3]) was 0.8 µg/mL (≈ 2.74 µM).
With `C=C(c1ccccc1OCC(C)C)n1ccnc1` the MIC (Aspergillus fumigatus) was 1.6 µg/mL (≈ 6.6 µM), the minimal effective concentration (Candida albicans [1]) was 0.63 µg/mL and the MIC (Candida albicans [2]) was 100 µg/mL (≈ 413 µM). It also gave an MIC (Trichophyton benhamiae [3]) of 0.1 µg/mL (≈ 0.413 µM).
Compound `CCCOc1ccccc1C(=C(C)C)n1ccnc1` has an MIC (Aspergillus fumigatus) of 0.8 µg/mL (≈ 3.12 µM), a minimal effective concentration (Candida albicans [1]) of 0.31 µg/mL and an MIC (Candida albicans [2]) of 12.5 µg/mL (≈ 48.8 µM). It also gave an MIC (Trichophyton benhamiae [3]) of 0.2 µg/mL (≈ 0.78 µM).
For `C=C(c1cc(Cl)ccc1OC(C)C)n1ccnc1`, the MIC (Aspergillus fumigatus) was 0.8 µg/mL (≈ 3.04 µM), the minimal effective concentration (Candida albicans [1]) was 5 µg/mL and the MIC (Candida albicans [2]) was 50 µg/mL (≈ 190 µM). The MIC (Trichophyton benhamiae [3]) was 0.1 µg/mL (≈ 0.381 µM).
`C=C(c1ccc(Cl)cc1)n1ccnc1` showed an MIC (Aspergillus fumigatus) of 100 µg/mL (≈ 489 µM), a minimal effective concentration (Candida albicans [1]) of over 20 µg/mL and an MIC (Candida albicans [2]) of 100 µg/mL (≈ 489 µM). For the same compound, the MIC (Trichophyton benhamiae [3]) was 25 µg/mL (≈ 122 µM).
Work on `c1ccc(C(n2ccnc2)n2ccnc2)cc1` yielded an MIC (Aspergillus fumigatus) of over 100 µg/mL, an MIC (Candida albicans [2]) of over 100 µg/mL and an MIC [4] of over 100 µg/mL.
`C=C(c1ccccc1)n1ccnc1` showed an MIC (Aspergillus fumigatus) of over 100 µg/mL, a minimal effective concentration (Candida albicans [1]) of over 20 µg/mL and an MIC (Candida albicans [2]) of over 100 µg/mL. The MIC (Trichophyton benhamiae [3]) was 100 µg/mL (≈ 587 µM).
Compound `CC(c1cccc(OCc2ccc(Cl)cc2)c1)(n1ccnc1)n1ccnc1` has an MIC (Aspergillus fumigatus) of over 100 µg/mL, an MIC (Candida albicans [2]) of over 100 µg/mL and an MIC [5] of over 100 µg/mL.
Compound `C=C(c1ccccc1OCCC(C)C)n1ccnc1` has an MIC (Aspergillus fumigatus) of 0.4 µg/mL (≈ 1.56 µM), a minimal effective concentration (Candida albicans [1]) of 0.63 µg/mL and an MIC (Candida albicans [2]) of 25 µg/mL (≈ 97.5 µM). It also gave an MIC (Trichophyton benhamiae [3]) of 0.1 µg/mL (≈ 0.39 µM).
With `CC=C(c1ccccc1OCc1ccc(Cl)c(Cl)c1)n1ccnc1` the MIC (Aspergillus fumigatus) was 0.4 µg/mL (≈ 1.11 µM), the MIC (Trichophyton benhamiae [6]) was 0.8 µg/mL (≈ 2.23 µM) and the MIC (Trichophyton rubrum [7]) was 0.8 µg/mL (≈ 2.23 µM). The MIC (Candida albicans [2]) was 6.2 µg/mL (≈ 17.3 µM), the MIC (Candida albicans [8]) was 12.5 µg/mL (≈ 34.8 µM) and the MIC (Trichophyton benhamiae [3]) was 0.1 µg/mL (≈ 0.278 µM). It also gave an MIC (Candida albicans [9]) of 6.3 µg/mL (≈ 17.5 µM), an MIC (Trichophyton benhamiae [10]) of 0.8 µg/mL (≈ 2.23 µM) and an MIC (Trichophyton rubrum [11]) of 0.8 µg/mL (≈ 2.23 µM).
For `C=C(c1cc(Cl)ccc1OCC(C)C)n1ccnc1`, the MIC (Aspergillus fumigatus) was 0.8 µg/mL (≈ 2.89 µM), the minimal effective concentration (Candida albicans [1]) was 1.25 µg/mL and the MIC (Candida albicans [2]) was 50 µg/mL (≈ 181 µM). It also gave an MIC (Trichophyton benhamiae [3]) of 0.1 µg/mL (≈ 0.361 µM).
Compound `CCC(CC)=C(c1cc(Cl)ccc1OCc1ccc(Cl)cc1)n1cncn1` has an MIC (Aspergillus fumigatus) of over 100 µg/mL, a minimal effective concentration (Candida albicans [1]) of 20 µg/mL and an MIC (Candida albicans [2]) of over 100 µg/mL. For the same compound, the MIC (Trichophyton benhamiae [3]) was over 100 µg/mL.
Compound `COc1ccc(Cl)cc1/C(=C/c1ccccc1)n1ccnc1` has an MIC (Aspergillus fumigatus) of 25 µg/mL (≈ 80.4 µM), a minimal effective concentration (Candida albicans [1]) of over 20 µg/mL and an MIC (Candida albicans [2]) of 12.5 µg/mL (≈ 40.2 µM). The MIC (Trichophyton benhamiae [3]) was 6.2 µg/mL (≈ 19.9 µM).
For `CCC(CC)=C(c1cc(Cl)ccc1OCCC(C)C)n1cncn1`, the MIC (Aspergillus fumigatus) was over 100 µg/mL, the minimal effective concentration (Candida albicans [1]) was 1.25 µg/mL and the MIC (Candida albicans [2]) was over 100 µg/mL. It also gave an MIC (Trichophyton benhamiae [3]) of 0.8 µg/mL (≈ 2.3 µM).
`CC(C)COc1ccc(Cl)cc1/C(=C\CN(C)C)n1ccnc1` gave an MIC (Aspergillus fumigatus) of over 100 µg/mL, a minimal effective concentration (Candida albicans [1]) of 2.5 µg/mL and an MIC (Candida albicans [2]) of over 100 µg/mL. The MIC (Trichophyton benhamiae [3]) was 0.8 µg/mL (≈ 2.4 µM).
Work on `CN(C)C/C=C(\c1ccccc1OCc1ccc(Cl)cc1)n1ccnc1` yielded an MIC (Aspergillus fumigatus) of over 100 µg/mL, a minimal effective concentration (Candida albicans [1]) of 1.25 µg/mL and an MIC (Candida albicans [2]) of over 100 µg/mL. For the same compound, the MIC (Trichophyton benhamiae [3]) was 1.6 µg/mL (≈ 4.35 µM).
Compound `C=C(c1cccc(OCc2ccc(Cl)cc2)c1)n1ccnc1` has an MIC (Aspergillus fumigatus) of 12.5 µg/mL (≈ 40.2 µM), a minimal effective concentration (Candida albicans [1]) of 5 µg/mL and an MIC (Candida albicans [2]) of 50 µg/mL (≈ 161 µM). For the same compound, the MIC (Trichophyton benhamiae [3]) was 1.6 µg/mL (≈ 5.15 µM).
Work on `C=C(c1cc(Cl)ccc1OCc1ccc(Cl)cc1)n1ccnc1` yielded an MIC (Aspergillus fumigatus) of 3.1 µg/mL (≈ 8.98 µM), an MIC (Trichophyton benhamiae [6]) of 1.6 µg/mL (≈ 4.63 µM) and an MIC (Trichophyton rubrum [7]) of 0.8 µg/mL (≈ 2.32 µM). The MIC (Candida albicans [2]) was 12.5 µg/mL (≈ 36.2 µM), the MIC (Candida albicans [8]) was 12.5 µg/mL (≈ 36.2 µM) and the MIC (Trichophyton benhamiae [3]) was 0.1 µg/mL (≈ 0.29 µM). It also gave an MIC (Candida albicans [9]) of 12.5 µg/mL (≈ 36.2 µM), an MIC (Trichophyton benhamiae [10]) of 1.6 µg/mL (≈ 4.63 µM) and an MIC (Trichophyton rubrum [11]) of 0.8 µg/mL (≈ 2.32 µM).
With `C=C(c1ccccc1N(Cc1ccc(Cl)cc1)C(=O)C(F)(F)F)n1ccnc1` the MIC (Aspergillus fumigatus) was 50 µg/mL (≈ 123 µM), the minimal effective concentration (Candida albicans [1]) was 20 µg/mL and the MIC (Candida albicans [2]) was 1.6 µg/mL (≈ 3.94 µM). For the same compound, the MIC (Trichophyton benhamiae [3]) was 1.6 µg/mL (≈ 3.94 µM).
With `Clc1ccccc1C(c1ccccc1)(c1ccccc1)n1ccnc1` [CLOTRIMAZOLE] the MIC (Trichophyton benhamiae [12]) was 0.4 µg/mL (≈ 1.16 µM), the MIC (Trichophyton rubrum [7]) was 0.8 µg/mL (≈ 2.32 µM) and the MIC (Candida albicans [8]) was 12.5 µg/mL (≈ 36.2 µM). For the same compound, the MIC (Candida albicans [9]) was 6.3 µg/mL (≈ 18.3 µM), the MIC (Trichophyton benhamiae [13]) was 0.8 µg/mL (≈ 2.32 µM) and the MIC (Trichophyton rubrum [11]) was 0.8 µg/mL (≈ 2.32 µM).
Compound `C=C(c1ccccc1OCc1cccc(Cl)c1)n1ccnc1` [CROCONAZOLE] has an MIC (Aspergillus fumigatus) of 3.1 µg/mL (≈ 9.97 µM), an MIC (Trichophyton benhamiae [6]) of 0.8 µg/mL (≈ 2.57 µM) and an MIC (Trichophyton rubrum [7]) of 0.4 µg/mL (≈ 1.29 µM). It also gave an MIC (Candida albicans [2]) of 3.1 µg/mL (≈ 9.97 µM), an MIC (Candida albicans [8]) of 12.5 µg/mL (≈ 40.2 µM) and an MIC (Trichophyton benhamiae [3]) of 0.1 µg/mL (≈ 0.322 µM). For the same compound, the MIC (Candida albicans [9]) was 6.3 µg/mL (≈ 20.3 µM), the MIC (Trichophyton benhamiae [10]) was 0.8 µg/mL (≈ 2.57 µM) and the MIC (Trichophyton rubrum [11]) was 0.4 µg/mL (≈ 1.29 µM).
